Assay results: ChEMBL document CHEMBL1777703, “Synthesis and Biological Evaluation of Muraymycin Analogues Active against Anti-Drug-Resistant Bacteria” (ACS Med Chem Lett, 2010)
Values after ≈ are worked out from the molar mass of the structure shown.

Key:
[1] = tested on: Enterococcus faecalis; test: Antibacterial activity against vancomycin-resistant Enterococcus faecalis SR7914 after 20 hrs by broth microdilution method; format: functional; settings: SR7914, 20 h
Procedure, shortened: (§1)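 MIC by broth microdilution following NCCLS guidance in cation-adjusted Mueller-Hinton broth. Compounds tested as serial 2-fold dilutions, tested up to 64 μg/mL. Each well inoculated with 5 × 10^4 CFU of the strain in 0.1 mL. Incubation at 35 °C for 20 h, after which the MIC was scored.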

[2] = tested on: Staphylococcus aureus; test: Antibacterial activity against methicillin-susceptible Staphylococcus aureus ATCC 29213 after 20 hrs by broth microdilution method; format: functional; settings: ATCC 29213, 20 h; procedure, shortened: as §1
[3] = tested on: Enterococcus faecium; test: Antibacterial activity against vancomycin-resistant Enterococcus faecium SR7917 after 20 hrs by broth microdilution method; format: functional; settings: SR7917, 20 h; procedure, shortened: as §1
[4] = tested on: Enterococcus faecium; test: Antibacterial activity against Enterococcus faecium ATCC 19434 after 20 hrs by broth microdilution method; format: functional; settings: ATCC 19434, 20 h; procedure, shortened: as §1
[5] = tested on: Enterococcus faecalis; test: Antibacterial activity against Enterococcus faecalis ATCC 29212 after 20 hrs by broth microdilution method; format: functional; settings: ATCC 29212, 20 h
Procedure, shortened: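 MIC by NCCLS broth microdilution in cation-adjusted Mueller-Hinton broth with serial 2-fold compound dilutions. Inoculum 5 × 10^4 CFU per strain in 0.1 mL. Incubated 35 °C for 20 h before scoring.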

[6] = target: T1, Phospho-N-acetylmuramoyl-pentapeptide-transferase (Bacillus subtilis (strain 168), UniProt Q03521); test: Inhibition of purified Bacillus subtilis MraY assessed as incorporation of MurNAc-[14C]pentapeptide into lipid 1 after 30 mins
T1 sequence (Q03521 whole entry): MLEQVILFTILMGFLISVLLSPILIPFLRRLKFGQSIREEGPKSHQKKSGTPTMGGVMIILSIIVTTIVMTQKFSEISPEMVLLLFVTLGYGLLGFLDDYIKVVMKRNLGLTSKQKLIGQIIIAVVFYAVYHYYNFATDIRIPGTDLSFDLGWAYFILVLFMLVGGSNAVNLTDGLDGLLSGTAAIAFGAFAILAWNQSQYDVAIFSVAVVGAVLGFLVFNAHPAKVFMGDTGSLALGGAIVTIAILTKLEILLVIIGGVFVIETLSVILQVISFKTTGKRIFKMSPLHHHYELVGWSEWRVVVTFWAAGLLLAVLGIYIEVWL
Procedure, shortened: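 Purified B. subtilis MraY. Final mix: 100 mM Tris-HCl pH 7.5, 40 mM MgCl2, 1.1 mM C55-P, 250 mM NaCl, 0.25 mM UDP-MurNAc-[14C]pentapeptide (337 Bq), 8.4 mM N-lauroyl sarcosine. Incubated 30 min at 37 °C. Substrate and lipid I separated by silica TLC and quantified by radioactivity scanning. IC50 calculated relative to an inhibitor-free control.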

[7] = tested on: Staphylococcus aureus; test: Antibacterial activity against methicillin-resistant Staphylococcus aureus SR3637 after 20 hrs by broth microdilution method; format: functional; settings: SR3637, 20 h; procedure, shortened: as §1
[8] = tested on: HepG2; test: Cytotoxicity against human HepG2 cells after 48 hrs by WST-8 assay; format: cell-based; settings: hepg2, 48 h

Compound	MIC [1] [µg/mL]	MIC [2] [µg/mL]	MIC [3] [µg/mL]	MIC [4] [µg/mL]	MIC [5] [µg/mL]	IC50 [6] [nM]	MIC [7] [µg/mL]	Activity [8]
CCCCCCCCCCCCN[C@H](C(=O)O)[C@H](O[C@@H]1O[C@H](CN)[C@@H](O)[C@H]1O)[C@H]1O[C@@H](n2ccc(=O)[nH]c2=O)[C@H](O)[C@@H]1O	64 (≈ 104 µM)	> 64	64 (≈ 104 µM)	64 (≈ 104 µM)	32 (≈ 51.9 µM)	5000	> 64	–
CC(C)[C@H](NC(=O)N[C@H](C(=O)N[C@@H](CCCCCCCc1ccc(-c2ccccc2)cc1)C(=O)NCCCN[C@H](C(=O)O)[C@H](O[C@@H]1O[C@H](CN)[C@@H](O)[C@H]1O)C1O[C@@H](n2ccc(=O)[nH]c2=O)[C@H](O)[C@@H]1O)[C@@H]1CCNC(=N)N1)C(=O)O (single isomer, unassigned)	16 (≈ 14.4 µM)	4 (≈ 3.6 µM)	8 (≈ 7.21 µM)	4 (≈ 3.6 µM)	4 (≈ 3.6 µM)	–	4 (≈ 3.6 µM)	Non-toxic
CCCCOc1ccc(-c2ccc(CC[C@@H](NC(=O)[C@@H](NC(=O)N[C@H](C(=O)O)C(C)C)[C@@H]3CCNC(=N)N3)C(=O)NCCCN[C@H](C(=O)O)[C@H](O[C@@H]3O[C@H](CN)[C@@H](O)[C@H]3O)C3O[C@@H](n4ccc(=O)[nH]c4=O)[C@H](O)[C@@H]3O)cc2)cc1 (single isomer, unassigned)	64 (≈ 57.5 µM)	64 (≈ 57.5 µM)	8 (≈ 7.19 µM)	4 (≈ 3.6 µM)	32 (≈ 28.8 µM)	–	64 (≈ 57.5 µM)	Non-toxic
CCCCCCOc1ccc(-c2ccc([C@H](NC(=O)[C@@H](NC(=O)N[C@H](C(=O)O)C(C)C)[C@@H]3CCNC(=N)N3)C(=O)NCCCN[C@H](C(=O)O)[C@H](O[C@@H]3O[C@H](CN)[C@@H](O)[C@H]3O)C3O[C@@H](n4ccc(=O)[nH]c4=O)[C@H](O)[C@@H]3O)cc2)cc1 (single isomer, unassigned)	8 (≈ 7.19 µM)	4 (≈ 3.6 µM)	4 (≈ 3.6 µM)	4 (≈ 3.6 µM)	8 (≈ 7.19 µM)	–	8 (≈ 7.19 µM)	Non-toxic
CCCCCCOc1ccc(-c2ccc([C@@H](NC(=O)[C@@H](NC(=O)N[C@H](C(=O)O)C(C)C)[C@@H]3CCNC(=N)N3)C(=O)NCCCN[C@H](C(=O)O)[C@H](O[C@@H]3O[C@H](CN)[C@@H](O)[C@H]3O)C3O[C@@H](n4ccc(=O)[nH]c4=O)[C@H](O)[C@@H]3O)cc2)cc1 (single isomer, unassigned)	16 (≈ 14.4 µM)	16 (≈ 14.4 µM)	8 (≈ 7.19 µM)	4 (≈ 3.6 µM)	16 (≈ 14.4 µM)	–	16 (≈ 14.4 µM)	Non-toxic
CC(C)C[C@@H](NC(=O)[C@@H](NC(=O)N[C@H](C(=O)O)C(C)C)[C@@H]1CCN=C(N)N1)C(=O)NCCCN[C@H](C(=O)O)[C@H](O[C@@H]1O[C@H](CN)[C@@H](O)[C@H]1O)C1O[C@@H](n2ccc(=O)[nH]c2=O)[C@H](O)[C@@H]1O (single isomer, unassigned)	> 64	> 64	> 64	> 64	> 64	90	> 64	–
CCCCCCCCCCCCCCC[C@H](NC(=O)[C@@H](NC(=O)N[C@H](C(=O)O)C(C)C)[C@@H]1CCN=C(N)N1)C(=O)NCCCN[C@H](C(=O)O)[C@H](O[C@@H]1O[C@H](CN)[C@@H](O)[C@H]1O)C1O[C@@H](n2ccc(=O)[nH]c2=O)[C@H](O)[C@@H]1O (single isomer, unassigned)	4 (≈ 3.74 µM)	2 (≈ 1.87 µM)	2 (≈ 1.87 µM)	4 (≈ 3.74 µM)	4 (≈ 3.74 µM)	330	4 (≈ 3.74 µM)	Non-toxic
CCCCCCCCCCCCCCC[C@@H](NC(=O)[C@@H](NC(=O)N[C@H](C(=O)O)C(C)C)[C@@H]1CCN=C(N)N1)C(=O)NCCCN[C@H](C(=O)O)[C@H](O[C@@H]1O[C@H](CN)[C@@H](O)[C@H]1O)C1O[C@@H](n2ccc(=O)[nH]c2=O)[C@H](O)[C@@H]1O (single isomer, unassigned)	4 (≈ 3.74 µM)	2 (≈ 1.87 µM)	0.25 (≈ 0.234 µM)	0.5 (≈ 0.467 µM)	2 (≈ 1.87 µM)	740	4 (≈ 3.74 µM)	Non-toxic
CC(C)[C@H](NC(=O)N[C@H](C(=O)N[C@H](CCCCCCCc1ccc(-c2ccccc2)cc1)C(=O)NCCCN[C@H](C(=O)O)[C@H](O[C@@H]1O[C@H](CN)[C@@H](O)[C@H]1O)C1O[C@@H](n2ccc(=O)[nH]c2=O)[C@H](O)[C@@H]1O)[C@@H]1CCNC(=N)N1)C(=O)O (single isomer, unassigned)	16 (≈ 14.4 µM)	8 (≈ 7.21 µM)	4 (≈ 3.6 µM)	4 (≈ 3.6 µM)	8 (≈ 7.21 µM)	–	16 (≈ 14.4 µM)	Non-toxic
CCCCOc1ccc(-c2ccc(CC[C@H](NC(=O)[C@@H](NC(=O)N[C@H](C(=O)O)C(C)C)[C@@H]3CCNC(=N)N3)C(=O)NCCCN[C@H](C(=O)O)[C@H](O[C@@H]3O[C@H](CN)[C@@H](O)[C@H]3O)C3O[C@@H](n4ccc(=O)[nH]c4=O)[C@H](O)[C@@H]3O)cc2)cc1 (single isomer, unassigned)	64 (≈ 57.5 µM)	16 (≈ 14.4 µM)	32 (≈ 28.8 µM)	16 (≈ 14.4 µM)	16 (≈ 14.4 µM)	–	32 (≈ 28.8 µM)	Non-toxic
CC(C)C[C@H](NC(=O)[C@@H](NC(=O)N[C@H](C(=O)O)C(C)C)[C@@H]1CCNC(=N)N1)C(=O)NCCCN[C@H](C(=O)O)[C@H](O[C@@H]1O[C@H](CN)[C@@H](O)[C@H]1O)[C@H]1O[C@@H](n2ccc(=O)[nH]c2=O)[C@H](O)[C@@H]1O [MURAMYCIN D2]	> 64	> 64	> 64	> 64	> 64	10	> 64	–
CN[C@H](CC(C)C)C(=O)N[C@H]1C(=O)N[C@@H](CC(N)=O)C(=O)N[C@H]2C(=O)N[C@H]3C(=O)N[C@H](C(=O)N[C@H](C(=O)O)c4cc(O)cc(O)c4-c4cc3ccc4O)[C@H](O)c3ccc(c(Cl)c3)Oc3cc2cc(c3O[C@@H]2O[C@H](CO)[C@@H](O)[C@H](O)[C@H]2O[C@H]2C[C@](C)(N)[C@H](O)[C@H](C)O2)Oc2ccc(cc2Cl)[C@H]1O [VANCOMYCIN]	> 64	–	> 64	–	1 (≈ 0.69 µM)	–	–	–
